Exocytosis inh = lytic granule exocytosis inhibition. 360,000 compounds, 0.66% hits. TALL-104 LAMP-1 surface exposure, flow cytometry; cells stimulated with thapsigargin and PMA. AID 651702. inhibition, % at 10 µM;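 active = inhibition above about 55%, limit read from the data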
EBI2 antag = blocks human EBI2 receptor beta-arrestin signaling | EBI2 beta-arrestin recruitment, luminescence, 7a,25-OHC stimulated | inhibition, % at 5 µM | P32249 | AID 651636 | 360,000 compounds, 0.81% hits; in the data active = inhibition above about 38%;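 also: enzyme fragment complementation signal reports receptor beta-arrestin coupling in cells; 0% = agonist plus DMSO wells and 100% = wells without agonist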
MC4R antagonist = blocks human MC4R cAMP signaling. MC4R-expressing cells, MTII-stimulated cAMP, LANCE TR-FRET. inhibition, % at 6.5 µM. 360,000 compounds, 0.48% hits. AID 540295;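 active = inhibition above its plate's cutoff, the mean of tested wells on that plate plus 3 SD, cut at about 29% in these data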;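 also: 0% = Melanotan II alone and 100% = Melanotan II plus saturating MCL0020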
Target sequence (P32245 whole entry, looked up): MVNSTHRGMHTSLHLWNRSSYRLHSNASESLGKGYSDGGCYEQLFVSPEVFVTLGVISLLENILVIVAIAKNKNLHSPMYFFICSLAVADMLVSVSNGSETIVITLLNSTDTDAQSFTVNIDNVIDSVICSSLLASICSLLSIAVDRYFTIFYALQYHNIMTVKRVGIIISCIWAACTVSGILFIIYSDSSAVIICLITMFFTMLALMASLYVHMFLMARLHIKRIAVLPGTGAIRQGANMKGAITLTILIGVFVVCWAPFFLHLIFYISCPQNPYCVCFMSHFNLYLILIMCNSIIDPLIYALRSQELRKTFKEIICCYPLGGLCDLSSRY
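System – human MC4R-expressing U2OS cells · Also added – Melanotan II · Dosing – one concentration, 6.5 µM nominal · Timing – 30-min compound, 1-h challenge, 1-h detection, room temperature · Measured by – Eu-cAMP/anti-cAMP TR-FRET, emission 671 nm · Replicates – singlicate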
Myeloid diff MLP = promotes myeloid progenitor differentiation. ER-HoxA9 myeloid progenitors, lysozyme-GFP differentiation, flow cytometry. calls only at 10 µM. 360,000 compounds, 1% hits;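 active = normalized GFP-positive differentiation at or above the plate's own cutoff, the solvent-only control mean plus 3 SD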;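 also: cells exposed to compound for four days before flow analysis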
MC4R ag barr = agonists of human melanocortin 4 receptor (MC4R) beta-arrestin. P32245. U2OS MC4R beta-arrestin complementation, luminescence; percent of melanotan II response, DMSO zero. activation, % at 8.9 µM. 360,000 compounds, 0.98% hits;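 active = activation above a per-plate cutoff, the mean activation of sample wells on that plate plus 3 SD, cut at about 8% in these data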
* = called active by the depositor; i = inactive; ? = inconclusive; / = no result shown; + = active, no number. Shown are actives, neighbours in structure and some others; about 3.7% of the full set was active somewhere.

SMILES	Exocytosis inh	EBI2 antag	MC4R antagonist	Myeloid diff MLP	MC4R ag barr
Nc1c(C(=O)c2ccccc2)sc2snc(SCC(=O)c3ccccc3)c12	1.0	1.9	-11.9	+	0.8
C=CCn1c(N)cc(=O)nc1SCC(=O)Nc1ccc(C(=O)OCC)cc1	3.2	-1.8	1.2	i	-0.1
COc1ccc(NC2CCCN(C(=O)c3cn(C)c4ccccc34)C2)cc1 (stereo not drawn)	-1.2	-10.2	7.3	i	-1.9
Cn1cccc1Cc1nnc(SCC(=O)Nc2ccccc2F)n1CCc1ccccc1	-2.7	25.8	5.8	+	1.9
N#CCSc1ccccc1NC(=O)COC(=O)Cc1c[nH]c2ccccc12	-0.9	-4.6	12.6	+	0.2
N#Cc1c(N)n(CCNC(=O)c2cccs2)c2nc3ccccc3nc12	-7.2	-2.8	12.1	+	-2.6
COc1ccc(C)c2sc(N(CCCN(C)C)C(=O)c3ccc(S(=O)(=O)N4CCc5ccccc5C4)cc3)nc12	41.9	-16.0	-4.4	/	36.7*
O=C(COC(=O)c1cccc(Br)c1)NC(=O)NC1CCCC1	0.8	1.5	1.7	i	8.8*
CCN(C(=S)Nc1ccc(OC(F)F)cc1)C1CCCCC1	0.0	46.6*	13.8	i	-2.3
O=c1c(/C=C(\O)c2ccc(F)cc2)nc2ccccc2n1-c1ccccc1	-1.1	22.3	6.9	+	-1.6
COc1cccc(Nc2nc(C(N)Cc3ccc(F)cc3)cs2)n1 (stereo not drawn)	0.0	-10.4	-9.8	+	4.6
COc1ccc(N2C(=S)N=C(Nc3ccccc3)C23CCCCC3)cc1	-1.3	8.0	19.6	i	13.9*
CCSc1nnc2ccc(-c3ccc(OC)c(OC)c3)nn12	-5.7	-9.4	-11.8	+	-1.4
O=[N+]([O-])c1c(Nc2ccccc2O)cc(Cl)c2nonc12	60.6*	60.9*	-56.2	?	-5.3
c1ccc2c(N3CCCCC3)nc(N3CCCCC3)nc2c1	1.1	10.4	2.2	i	-2.5
O=C1OC(c2ccccc2)(c2ccccc2)c2ccccc21	1.9	0.7	-0.6	i	-0.3
CN(C)c1ccc(CNC(=O)C2(C)Cc3c(-c4cccc(C(N)=O)c4)ccnc3O2)cc1 (stereo not drawn)	-8.2	1.8	10.2	i	-0.3
CC(=O)SC(C[N+](=O)[O-])c1cn(C(C)=O)c2ccccc12 (stereo not drawn)	3.9	-7.4	-6.1	i	-0.5
Cc1cccc(C)c1NC(=O)c1sccc1SCc1cccc(C(F)(F)F)c1	66.5*	9.9	12.6	i	2.9
Cn1c(=O)c2c(nc(SCC(=O)N3CCc4ccccc4C3)n2C)n(C)c1=O	10.6	-5.1	-2.1	i	3.1
COCCNc1oc(/C=C/c2ccccc2OC)nc1S(=O)(=O)c1ccccc1	-3.0	1.8	0.9	i	-2.3
COc1ccc(-c2sc3cc(OC)ccc3c2-c2ccc(OCCN3CCCCC3)cc2)cc1	31.2	0.7	/	+	/
Cc1ccn2c(Cc3ccccc3)c(-c3ccc(F)cc3)nc2c1	-1.9	13.3	2.0	i	-1.3
COc1ccccc1/C=C1\SC(=S)N(CCC(=O)NCCCN2CCOCC2)C1=O	-2.4	-1.8	12.0	i	0.9
O=Cc1cccnc1SCc1ccccc1	64.4*	-23.1	-21.7	i	-0.4
SMILES	Exocytosis inh	EBI2 antag	MC4R antagonist	Myeloid diff MLP	MC4R ag barr
COCCN(C(=O)CSc1nc2ccc(C)cc2[nH]1)c1c(N)n(Cc2ccccc2)c(=O)[nH]c1=O	-4.9	-8.1	4.5	+	-0.7
C/C(CC(=O)Nc1cc(C)ccn1)=N\NC(=O)c1cccc(F)c1	-15.5	5.5	-3.7	+	0.1
NC(Cc1ccccc1)c1csc(NC(=O)c2cccc(OC(F)(F)F)c2)n1 (stereo not drawn)	25.2	-9.3	5.1	i	-0.8
Cc1cccc(-n2c(C)c(-c3ccccc3)[nH]c2=S)c1	5.6	-4.8	-5.2	+	-1.4
CCOC(=O)c1cc(C#N)c(N2CCN(c3ccccn3)CC2)nc1-c1ccccc1	-0.6	24.0	-3.4	i	-0.6
CCC[C@@H](CN1CCC[C@H]1CN1C(N)=NC[C@@H]1Cc1ccccc1)N1C[C@@H]([C@H](C)CC)N(CCCC2CCCC2)C1=N	21.3	13.8	39.2*	i	3.1
N=c1oc2cc(O)ccc2cc1C(=O)Nc1ccc(F)cc1	3.8	-9.2	-1.9	i	0.8
COc1ccc(C(c2sc3nc(C)nn3c2O)N2CCN(CCO)CC2)cc1OC (stereo not drawn)	27.9	-3.2	14.8	+	1.4
O=c1c2ccccc2nc(COc2ccccc2)n1/N=C/c1cn[nH]c1-c1ccccc1	-2.1	3.9	24.2	+	4.5
O=[N+]([O-])c1ccc(N/N=C/c2c[nH]c3ccccc23)c(S(=O)(=O)Nc2ccc(Cl)cc2)c1	35.7	26.5	3.1	+	-1.6
N#Cc1ccncc1S(=O)c1ccc(Cl)cc1 (stereo not drawn)	-4.9	0.2	24.1	i	1.5
CCCCc1ccc(NC(=O)CSc2nnc(CNC(=O)c3ccco3)o2)cc1	-0.8	-0.8	9.0	i	-0.6
CSCCC(NC(=O)c1ccc([N+](=O)[O-])cc1Cl)C(=O)OCC(=O)NCC(F)(F)F (stereo not drawn)	0.8	-9.5	11.1	i	-0.9
Cc1cc(Cl)ccc1OCC(=O)N[C@@H](Cc1ccccc1)c1nc2ccccc2[nH]1	3.0	3.8	4.3	i	12.6*
O=C(Nc1ccc2c(c1)OCO2)c1cc(C2CCCCN2C(=O)c2ccc(Cl)cc2)on1 (stereo not drawn)	-5.8	20.2	2.8	i	0.2
O=C(COC(=O)CNC(=O)c1ccccc1F)NC12CC3CC(CC(C3)C1)C2	3.7	-5.2	6.9	i	-0.5
Cc1ccc2nc(/C(C#N)=C\c3cc(O)ccc3[N+](=O)[O-])[nH]c2c1	1.1	-2.8	2.0	i	-2.4
Cc1c(CN(C)C(=O)C2CCC(=O)N(Cc3ccccc3F)C2)[nH]c2ccccc12 (stereo not drawn)	5.8	13.6	11.7	i	0.9
CCOc1cccc(-c2nnc(SCC(=O)Nc3cccc(OC)c3)n2N)c1	-0.5	-0.9	17.9	i	0.4
CCc1ccc(NC(=O)Cn2nc(C(F)(F)F)c3c2CCC3)cc1	-1.2	15.8	-1.6	i	9.2*
O=C1N[C@H]2CC=C[C@H]2Nc2ccccc21	-3.7	-6.4	7.9	+	-0.1
Cc1[nH]c2ccc(-c3nnc(SCC(=O)NCc4ccco4)n3Cc3ccccc3)cc2c1C	87.0*	31.3	3.5	i	0.1
